Assay results as given in publication PMC8848307 (Journal of medicinal chemistry, 2019).

What was measured:
Format in all cases: cell-based
STAT3 protein [1] = target: T1, STAT3 protein (Homo sapiens, UniProt P40763); assay: Western blotting of STAT3 degradation in Molm-16 cells; settings: for degradation of total STAT3 and pSTAT3^Y705 proteins: Molm-16, concentrations up to 10 μM
Molm-16 cell line = assay: Cell growth assay; settings: for activity in inhibition of cell growth: Molm-16
SU-DHL-1 cell line = assay: Cell growth assay; settings: SU-DHL-1, up to 10 μM
STAT3 protein [2] = target: T1, STAT3 protein; assay: Western blotting of STAT3 degradation in SU-DHL-1 cells; settings: SU-DHL-1, concentrations up to 10 μM
[3] = system: STAT1, STAT2, STAT4, STAT5A/B, and STAT6 proteins; assay: Western blotting analysis of other STAT proteins in Molm-16 and SU-DHL-1 cells; settings: 10 μM; Molm-16 4 h, SU-DHL-1 18 h
Summary of the method: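 Molm-16 cells were treated for 4 h and SU-DHL-1 cells for 18 h, with test compound at 0.01–10 μM and control compounds at 10 μM. Cells were lysed and run on SDS–PAGE, then transferred to PVDF and blocked 1 h in 5% blocker in TBST. Blots were probed with primary then secondary antibodies against STAT family members and developed by chemiluminescence.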

T1 sequence (P40763 whole entry): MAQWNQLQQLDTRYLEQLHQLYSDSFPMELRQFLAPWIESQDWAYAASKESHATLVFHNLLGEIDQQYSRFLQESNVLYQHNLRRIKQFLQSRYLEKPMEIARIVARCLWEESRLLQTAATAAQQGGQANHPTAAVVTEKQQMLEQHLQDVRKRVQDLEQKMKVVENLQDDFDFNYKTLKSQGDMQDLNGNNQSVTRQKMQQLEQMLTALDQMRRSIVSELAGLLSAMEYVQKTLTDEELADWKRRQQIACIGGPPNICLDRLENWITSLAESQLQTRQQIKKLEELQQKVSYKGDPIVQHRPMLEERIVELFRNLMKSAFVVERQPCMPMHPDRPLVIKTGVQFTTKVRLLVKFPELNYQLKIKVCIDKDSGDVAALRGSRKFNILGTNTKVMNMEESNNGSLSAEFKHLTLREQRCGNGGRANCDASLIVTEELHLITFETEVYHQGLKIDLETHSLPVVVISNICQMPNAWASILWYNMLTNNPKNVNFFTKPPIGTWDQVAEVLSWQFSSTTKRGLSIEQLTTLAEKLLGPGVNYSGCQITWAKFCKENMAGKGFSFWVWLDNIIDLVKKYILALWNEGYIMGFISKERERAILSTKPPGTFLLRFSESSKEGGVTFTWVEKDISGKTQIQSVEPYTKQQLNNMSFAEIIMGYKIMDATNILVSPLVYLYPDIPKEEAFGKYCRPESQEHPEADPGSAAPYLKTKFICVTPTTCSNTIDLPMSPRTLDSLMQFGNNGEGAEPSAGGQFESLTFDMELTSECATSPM

NC(=O)CC[C@H](NC(=O)[C@@H]1CC[C@@H]2CCN(C(=O)CCCCCC#Cc3cccc4c3CN(C3CCC(=O)NC3=O)C4=O)C[C@H](NC(=O)c3cc4cc(OP(=O)(O)O)ccc4[nH]3)C(=O)N21)C(=O)NC(c1ccccc1)c1ccccc1 (stereo partly drawn) [Compound 32, 2-(((5S,8S,10aR)-8-(((S)-5-Amino-1-(benzhydrylamino)-1,5-dioxopentan-2-yl)carbamoyl)-3-(8-(2-(2,6-dioxopiperidin-3-yl)-1-oxoisoindolin-4-yl)oct-7-ynoyl)-6-oxodecahydropyrrolo-[1,2-a][1,5]diazocin-5-yl)carbamoyl)-1H-indol-5-yl Dihydrogen Phosphate]
degradation of total STAT3 and pSTAT3^Y705 proteins (STAT3 protein [1]): fail to degrade | activity in inhibition of cell growth (Molm-16 cell line): very weak activity

NC(=O)CC[C@H](NC(=O)[C@@H]1CC[C@@H]2CCN(C(=O)CCCCCC#Cc3cccc4c3CN(C3CCC(=O)NC3=O)C4=O)C[C@H](NC(=O)c3cc4cc(CP(=O)(O)O)ccc4[nH]3)C(=O)N21)C(=O)NC(c1ccccc1)c1ccccc1 (stereo partly drawn) [Compound 33, ((2-(((5S,8S,10aR)-8-(((S)-5-Amino-1-(benzhydrylamino)-1,5-dioxopentan-2-yl)carbamoyl)-3-(8-(2-(2,6-dioxopiperidin-3-yl)-1-oxoisoindolin-4-yl)oct-7-ynoyl)-6-oxodecahydropyrrolo-[1,2-a][1,5]diazocin-5-yl)carbamoyl)-1H-indol-5-yl)methyl)-phosphonic Acid]
degradation of total STAT3 and pSTAT3^Y705 proteins (STAT3 protein [1]): fail to degrade | activity in inhibition of cell growth (Molm-16 cell line): very weak activity

CN1C(=O)CCC(N2Cc3c(C#CCCCCCC(=O)N4CC[C@H]5CC[C@@H](C(=O)N[C@@H](CCC(N)=O)C(=O)NC(c6ccccc6)c6ccccc6)N5C(=O)[C@@H](NC(=O)c5cc6cc(C(F)(F)P(=O)(O)O)ccc6[nH]5)C4)cccc3C2=O)C1=O (stereo partly drawn) [SD-36Me, ((2-(((5S,8S,10aR)-8-(((S)-5-Amino-1-(benzhydrylamino)-1,5-dioxopentan-2-yl)carbamoyl)-3-(8-(2-(1-methyl-2,6-dioxopi-peridin-3-yl)-1-oxoisoindolin-4-yl)oct-7-ynoyl)-6-oxodecahydropyrrolo[1,2-a][1,5]diazocin-5-yl)carbamoyl)-1H-indol-5-yl)difluoromethyl)phosphonic Acid]
effect on cell viability (SU-DHL-1 cell line): no effect | degradation of total STAT3 and pSTAT3^Y705 proteins (STAT3 protein [1]): completely ineffective | times less potent than SD-36 in cell growth inhibition (Molm-16 cell line; Molm-16, ratio of IC50): 400 times | effect on the levels of STAT3 and pSTAT3^Y705 (STAT3 protein [2]): no effect | effect on the levels of any STAT protein [3]: no effect

CC(=O)N1CC[C@H]2CC[C@@H](C(=O)N[C@@H](CCC(N)=O)C(=O)NC(c3ccccc3)c3ccccc3)N2C(=O)[C@@H](NC(=O)c2cc3cc(C(F)(F)P(=O)(O)O)ccc3[nH]2)C1 [SI-109, ((2-(((5S,8S,10aR)-3-Acetyl-8-(((S)-5-amino-1-(benzhydrylamino)-1,5-dioxopentan-2-yl)carbamoyl)-6-oxodecahydropyrrolo[1,2-a][1,5]diazocin-5-yl)carbamoyl)-1H-indol-5-yl)difluoromethyl)phosphonic Acid]
effect on cell viability (SU-DHL-1 cell line): no effect | effect on the level of total STAT3 protein (STAT3 protein [1]; Molm-16, 4 h, concentrations up to 1 μM): no effect | effect on the level of pSTAT3^Y705 protein (STAT3 protein [1]; Molm-16, 4 h, up to / at 1 μM): only modestly decreases | effect on the levels of STAT3 and pSTAT3^Y705 (STAT3 protein [2]): no effect | effect on the levels of any STAT protein [3]: no effect
